Laboratory results from ChEMBL document CHEMBL1149763, “Synthesis, in vitro antiproliferative activities, and Chk1 inhibitory properties of pyrrolo[3,4-a]carbazole-1,3-diones, pyrrolo[3,4-c]carbazole-1,3-diones, and 2-aminopyridazino[3,4-a]pyrrolo[3,4-c]carbazole-1,3,4,7-tetraone” (Eur J Med Chem, 2008).
Activity calls are given as the source filed them. No cut-off for these calls is given here.

What was measured:
L1210 = assay: Antiproliferative activity against mouse L1210 cells by microculture tetrazolium assay; format: functional, cell-based
Summary of the method: (§1)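 Cells grown in RPMI 1640 with 10% fetal calf serum, 2 mM L-glutamine, penicillin/streptomycin and 10 mM HEPES (pH 7.4). Continuous exposure to graded compound concentrations for four doubling times. MTT (5 mg/mL) added, 4 h at 37 °C, formazan dissolved in DMSO, optical density read. IC50 is the concentration halving optical density relative to untreated controls.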

HT-29 = assay: Antiproliferative activity against human HT29 cells microculture tetrazolium assay; format: functional, cell-based; summary of the method: as §1
[1] = molecular target: T1, Serine/threonine-protein kinase Chk1 (Homo sapiens) (UniProt O14757); assay: Inhibition of human Chk1 at 10 uM
T1 sequence (whole entry): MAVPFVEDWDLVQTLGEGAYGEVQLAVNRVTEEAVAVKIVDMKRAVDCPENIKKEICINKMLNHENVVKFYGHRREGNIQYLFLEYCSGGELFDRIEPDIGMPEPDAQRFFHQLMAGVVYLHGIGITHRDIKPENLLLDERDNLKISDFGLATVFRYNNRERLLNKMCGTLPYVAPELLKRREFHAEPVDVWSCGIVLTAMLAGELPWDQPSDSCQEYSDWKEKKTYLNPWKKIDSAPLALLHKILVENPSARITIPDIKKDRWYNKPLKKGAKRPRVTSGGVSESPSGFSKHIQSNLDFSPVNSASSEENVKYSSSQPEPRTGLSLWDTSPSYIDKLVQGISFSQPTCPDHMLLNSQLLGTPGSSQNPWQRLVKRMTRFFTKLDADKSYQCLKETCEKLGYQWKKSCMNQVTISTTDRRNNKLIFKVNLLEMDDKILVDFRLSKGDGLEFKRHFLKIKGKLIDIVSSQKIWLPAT
Summary of the method: (§2)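 Chk1, commercial or GST-Chk1 purified from baculovirus-infected Sf9 cell extracts. Percent inhibition measured at a single compound concentration; IC50 also determined.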

[2] = molecular target: T2, Serine/threonine-protein kinase Chk1 (Homo sapiens, UniProt O14757); assay: Inhibition of human Chk1; summary of the method: as §2
T2 sequence (O14757 whole entry): T1 sequence (whole entry)

[3] = Antiproliferative activity against human […] cells microculture tetrazolium assay; format: functional, cell-based; summary of the method: as §1
[4] = molecular target: Proto-oncogene tyrosine-protein kinase Src (Homo sapiens) (UniProt P12931); assay: Inhibition of Src kinase at 10 uM
Proto-oncogene tyrosine-protein kinase Src (Homo sapiens), sequence (P12931 2-536 limits assumed): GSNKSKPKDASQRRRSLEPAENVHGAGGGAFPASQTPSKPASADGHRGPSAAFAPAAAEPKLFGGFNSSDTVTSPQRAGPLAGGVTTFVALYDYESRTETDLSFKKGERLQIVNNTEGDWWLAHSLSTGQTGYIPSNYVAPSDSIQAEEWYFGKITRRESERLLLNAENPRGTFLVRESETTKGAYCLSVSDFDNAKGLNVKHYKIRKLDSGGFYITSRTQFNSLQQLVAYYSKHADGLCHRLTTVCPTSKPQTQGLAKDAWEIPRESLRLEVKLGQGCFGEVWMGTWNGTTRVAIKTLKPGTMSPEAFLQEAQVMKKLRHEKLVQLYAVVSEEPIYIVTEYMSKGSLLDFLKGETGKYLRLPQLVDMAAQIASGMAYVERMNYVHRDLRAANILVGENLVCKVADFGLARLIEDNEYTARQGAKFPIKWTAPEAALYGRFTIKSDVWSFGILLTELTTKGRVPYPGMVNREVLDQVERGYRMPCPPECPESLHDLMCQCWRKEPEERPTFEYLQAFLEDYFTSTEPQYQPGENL
Summary of the method: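 Radiometric Src kinase assay. 20 min at 30 °C, stopped with 0.85% orthophosphoric acid, captured on phosphocellulose filter, washed with orthophosphoric acid, dried with acetone.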

SMILES | IC50 (L1210) | IC50 (HT-29) | inhibition [1] | IC50 [2] | inhibition [4] | Activity [1] | IC50 [3]
CCOC(=O)c1cc2c(c3c1[nH]c1ccccc13)C(=O)N(CO)C2=O | 5.5 µM | 3.9 µM | 72.4% | 0.21 µM | 11.5% | – | 2.9 µM
O=C1NC(=O)c2c1c1c(c3c2[nH]c2ccccc23)CNC1=O | 47 µM | > 100 µM | 71.7% | 0.37 µM | – | – | 58.9 µM
O=c1[nH]c(=O)c2c1c1[nH]c3ccccc3c1c1c(=O)oc(=O)c21 | 11.9 µM | 33 µM | – | – | – | inactive | 10.7 µM
O=C1NC(=O)c2c1c1c3ccccc3[nH]c1n1cncc21 [ISOGRANULATIMIDE] | – | – | – | – | – | – | 13 µM
O=C1NC(=O)c2c1c1[nH]cnc1c1[nH]c3ccccc3c21 [GRANULATIMIDE] | – | – | – | – | – | – | 6.1 µM
CCOC(=O)c1c2c(c3[nH]c4ccccc4c3c1O)C(=O)N(CO)C2=O | 10.6 µM | 31.7 µM | – | – | – | inactive | 11.5 µM
O=C1NC(=O)c2c1c1c(c3c2[nH]c2ccccc23)C(=O)NC1 | 45.8 µM | 8.2 µM | 85.4% | 0.05 µM | – | – | 10.2 µM
CCOC(=O)c1cc2c(c3[nH]c4ccccc4c13)C(=O)NC2=O | 4.9 µM | 6.4 µM | 45.3% | – | – | – | 3.8 µM

More lines, in order of falling IC50 (L1210), values ahead:

IC50 (L1210) | IC50 (HT-29) | inhibition [1] | IC50 [2] | inhibition [4] | Activity [1] | SMILES | IC50 [3]
57.5 µM | 84.9 µM | – | – | – | inactive | CCOC(=O)c1c2c(c3[nH]c4ccccc4c3c1O)C(=O)NC2=O | 33.6 µM
54.4 µM | 46.7 µM | 11% | – | – | – | O=C1NC(=O)c2c1cc(O)c1c2[nH]c2ccccc21 | 34.4 µM
5.8 µM | 4 µM | 71.7% | > 5 µM | – | – | CCOC(=O)c1cc2c(c3c1[nH]c1ccccc13)C(=O)NC2=O | 2.3 µM
5.7 µM | 6.2 µM | 10.6% | – | – | – | O=C1NC(=O)C2C1c1[nH]c3ccccc3c1C1C(=O)OC(=O)C12 (stereo unspecified) | –
